Bioassay records from PubChem.
MrgX1 antagonist: antagonists of human MrgX1 receptor. B-score at 10 µM. Q96LB2. AID 588676. MRGX1-HEK293 calcium flux, Fluo-4, BAM8-22 antagonism; active compounds read low. actives 1.3% (n = 310,000);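 active = calcium-response B-score plate-corrected more than 3 library SD below zero, starting fluorescence within 5 deviations, no agonist response on first addition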;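 also: peak minus trough fluorescence over baseline after final BAM8-22 challenge near maximal dose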
Target sequence (Q96LB2 whole entry, looked up): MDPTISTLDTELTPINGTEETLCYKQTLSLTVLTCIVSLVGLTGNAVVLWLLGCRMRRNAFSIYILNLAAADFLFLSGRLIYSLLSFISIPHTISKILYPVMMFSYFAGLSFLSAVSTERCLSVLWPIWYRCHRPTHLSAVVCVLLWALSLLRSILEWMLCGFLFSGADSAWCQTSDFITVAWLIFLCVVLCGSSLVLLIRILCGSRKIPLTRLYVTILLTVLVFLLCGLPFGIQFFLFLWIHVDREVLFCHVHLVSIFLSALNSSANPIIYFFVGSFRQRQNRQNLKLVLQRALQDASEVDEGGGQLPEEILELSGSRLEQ
RGS4 block: human RGS4 inhibition. P49798. HEK293 M3R/RGS4 inducible, Fluo-4 calcium flux; active compounds read high; triggered by carbachol at its EC20. B-score at 10 µM. actives 0.45% (n = 310,000). AID 463165;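 active = B-score, a plate-corrected calcium signal, over three deviations above library mean, with baseline fluorescence within five deviations of library mean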;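 also: RGS4 expression induced by doxycycline in cells with stable M3 receptor; B-score is computed from the integrated fluorescence ratio over baseline after carbachol; higher B-score means a larger calcium signal and so more RGS4 inhibition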
Target sequence (P49798 whole entry, looked up): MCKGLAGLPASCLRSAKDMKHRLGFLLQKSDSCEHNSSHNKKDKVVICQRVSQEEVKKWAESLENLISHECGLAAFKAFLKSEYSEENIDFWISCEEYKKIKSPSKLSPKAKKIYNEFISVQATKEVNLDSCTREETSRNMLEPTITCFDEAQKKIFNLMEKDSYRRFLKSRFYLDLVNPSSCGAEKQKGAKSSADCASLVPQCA
RGS4 act: potentiators or activators of RGS4. HEK293 M3R/inducible RGS4, carbachol calcium flux Fluo4; active compounds read low. B-score at 10 µM. actives 0.92% (n = 310,000);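 active = B-score of the integrated calcium signal more than 4 SD below the library mean, with starting fluorescence not abnormally high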;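 also: negative B-score means reduced calcium response which marks RGS4 activation or potentiation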
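Test system: HEK293 cells with stable M3R and inducible RGS4; also added: carbachol at ECmax as muscarinic agonist stimulus; schedule: dye loading 30 min 37 °C, buffer rest 30 min RT; technique: kinetic calcium fluorescence imaging with Fluo4-AM dye, 2 µM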
MrgX1 agonist: human MrgX1 receptor agonism, primary screen | B-score at 10 µM | Q96LB2 | MrgX1-HEK293 cells, Fluo-4 calcium fluorescence, agonist mode; active compounds read high | AID 588627 | actives 0.44% (n = 310,000);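 active = calcium response B-score plate-corrected fluorescence ratio at least 3 library SD, with starting fluorescence B-score inside 5 SD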
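Material: MrgX1-expressing HEK293 cells; input: 15,000 cells per well; doses: test compound given as first of three sequential additions; schedule: overnight plating before 1 h dye loading; technique: Fluo-4 NW calcium-flux fluorescence, kinetic read; evaluation: baseline-normalised fluorescence change ratio, B-scored; control set: plate-wise positive and negative controls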
MrgX1 PAM: human MrgX1 positive allosteric modulation, primary screen; Q96LB2; MrgX1-HEK293, Fluo-4 calcium flux, FDSS; active compounds read high; B-score at 10 µM; actives 0.63% (n = 310,000);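 active = plate-corrected calcium response at least 3 library SD above typical, normal starting fluorescence, not activating the receptor alone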;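 also: compound read alongside a low EC10 to EC30 dose of BAM8-22 agonist; peak minus trough fluorescence over baseline measured at the second addition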
RGS4 activ val: confirmation of RGS4 activators. shares compounds with RGS4 act. actives 89% (n = 1,100). HEK293 M3R/RGS4 inducible, carbachol calcium flux Fluo4. inhibition, % at 10 µM;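 active = inhibition above 3 SD of the buffer control wells, cut at about 41% in these data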;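 also: signal is the integrated peak-minus-minimum Fluo4 fluorescence over baseline ratio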
M3R Ca counter: RGS4 activator counter-screen hit in non-induced cells. shares compounds with RGS4 act. HEK293 M3R non-induced RGS4, Fluo4 calcium flux; after carbachol challenge at its EC90. inhibition, % at 10 µM. actives 82% (n = 1,100). AID 602283;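 active = inhibition exceeding 3 SD of buffer-only control wells, cut at about 26% in these data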;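 also: percent drop in integrated peak-minus-baseline over baseline Fluo4 ratio after carbachol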
* = called active by the depositor; i = inactive; · = no result given. Sampled rows, rich in hits. Any-hit rate of the full collection: about 3.5%.

SMILES	MrgX1 antagonist	RGS4 block	RGS4 act	MrgX1 agonist	MrgX1 PAM	RGS4 activ val	M3R Ca counter
O=C(CSc1c2c(nc3ccc(Cl)cc13)CCCC2)NCCCN1CCOCC1	i	i	-11*	i	i	92*	91*
O=C(O)c1ccc2nc3c(nc2c1)-c1ccccc1C3=O	i	i	-11*	i	i	0	0
COC(=O)C1CCN(c2nc3ccccc3nc2C(C#N)C(=O)OCC(C)C)CC1 (stereo not given)	i	i	-7.9*	i	i	91*	75*
N#Cc1cc2c(nc1SCc1ccccc1)CCCCC2	i	i	-9.8*	i	i	82*	84*
CCOc1ccc(Br)cc1C1C(C(=O)OC)=C(N)Oc2cc(N(C)C)ccc21 (stereo not given)	i	i	-9.2*	i	i	92*	69*
Cc1ccc(S(=O)(=O)Nc2ccccc2F)cc1C(=O)OC(C)C(=O)N1CCOCC1 (stereo not given)	i	i	i	i	i	·	·
O=c1[nH]c(SCc2ccc(F)cc2Cl)nc2ccccc12	i	i	i	i	i	·	·
Cc1ccccc1CSc1nnc(-c2cnccn2)n1C	i	i	i	i	i	·	·
C=CCNC(=O)c1ccc2nc(-c3ccccc3)c(-c3ccccc3)nc2c1	i	i	-8.9*	i	i	77*	44*
O=C(CSc1cccc2cccc(Cl)c12)NCc1cccs1	i	i	i	i	i	·	·
c1ccc(-c2nnc(N3CCN(c4ccccn4)CC3)c3ccccc23)cc1	i	i	-8*	i	i	92*	79*
CCOC(=O)CNC(=O)N1CCCC(N(C)CCc2ccccc2)C1 (stereo not given)	i	i	i	i	i	·	·
CC(=O)Nc1ccc(Nc2nc(Cl)nc(Nc3ccc(NC(C)=O)cc3)n2)cc1	i	i	i	i	i	·	·
CCOC(=O)C1=NNC(C(=O)c2ccc(Cl)cc2)C1c1ccccc1 (stereo not given)	i	i	i	i	i	·	·
COc1cc(OC)c(N(C)S(=O)(=O)c2cccc(C(=O)NC3=NCCS3)c2)cc1Cl	i	i	i	i	i	·	·
Cc1ccccc1N1CCN(C2CCCN(C(=O)c3cn4cccc(C)c4n3)C2)CC1 (stereo not given)	·	i	-9.7*	·	·	50*	0
CCOC(=O)c1cnc2ccc(OCC)cc2c1N1CCN(c2ccccc2OC)CC1	i	i	-9.1*	i	i	93*	93*
C[C@@H]1NC(=O)c2cc([N+](=O)[O-])cc(I)c2OCC[C@@H](C(=O)NC(CC(=O)O)C(N)=O)NC(=O)[C@H](CCC(=O)O)NC1=O (stereo not given in full)	i	·	·	i	i	·	·
CN1C(=O)NC(c2ccccc2[N+](=O)[O-])C2=C1CCCC2=O (stereo not given)	i	i	i	i	i	·	·
COc1ccc(OC)c2sc(N(CCCN(C)C)C(=O)CCS(=O)(=O)c3ccccc3)nc12	-7.6*	i	-13*	i	i	84*	58*
Fc1cccc(Cc2noc(CN3CCN(C4CCc5ccccc5C4)CC3)n2)c1 (stereo not given)	i	i	-7.7*	i	i	92*	89*
O=c1[nH]c2ccccc2cc1CN(Cc1cccnc1)S(=O)(=O)c1ccc(Cl)cc1	i	i	-7.8*	i	7.3*	73*	30*
CCc1cc(=O)oc2c(C)c(OCC(=O)NCCCn3ccnc3)ccc12	i	i	i	i	i	·	·
O=C(Nc1ccc2nccnc2c1)Nc1ccccc1Cl	i	i	i	i	i	·	·
O=C(NC1CCN(Cc2ccccc2)CC1)C1COc2ccccc2O1 (stereo not given)	i	i	-8.5*	i	i	92*	87*
SMILES	MrgX1 antagonist	RGS4 block	RGS4 act	MrgX1 agonist	MrgX1 PAM	RGS4 activ val	M3R Ca counter
COC(=O)c1ccc(-c2noc(CN3CCCCC3c3nccn3C)n2)cc1 (stereo not given)	i	i	-10*	i	i	91*	68*
Cc1ccc(N(Cc2ccc([N+](=O)[O-])cc2)C(=O)c2ccco2)cc1C	i	i	-11*	i	i	88*	40*
CS(=O)(=O)c1[nH]nc(-c2cccc(Cl)c2)c1C#N	i	i	i	i	i	·	·
COc1ccc2nc3sc(C(=O)NCCCN4CCc5ccccc5C4)cc3cc2c1	i	i	-8.2*	i	i	74*	84*
c1ccc(-c2cc(-c3nc4ccccc4[nH]3)c3ccccc3n2)cc1	i	i	-9.6*	i	i	94*	77*
O=C(O)c1ccc(N/N=C/c2ccc(OC(=O)c3ccccc3Cl)cc2)cc1	i	i	-14*	i	i	0	0
COc1ccccc1CN1CCC(CNS(=O)(=O)c2cc(-c3onc(C)c3C)ccc2OC)CC1	i	i	-8*	i	i	90*	65*
CC(C)Cn1c(=O)[nH]c(=O)c2c(C(F)(F)F)cc(-c3ccccc3)nc21	i	i	i	i	i	·	·
COc1ccccc1N1CCN(C(=O)CSc2nc3ccccc3nc2N2CCCCC2)CC1	i	i	i	i	i	·	·
OC(C#CCN1CCCC1)(c1ccccc1)c1cccnc1 (stereo not given)	i	i	-8.2*	i	i	92*	86*
Nc1nc2ccc([N+](=O)[O-])cc2[nH]1	i	i	i	i	i	·	·
CCCCNc1c2c3c(cccc3n(C)c1=O)C(=O)c1ccccc1-2	i	i	-12*	i	i	100*	97*
Cc1ccc(OCC(=O)Nc2ccc(NC(=O)c3ccccc3)c(C)c2)cc1	i	i	i	i	i	·	·
Cc1ccc(NC(=O)CCNS(=O)(=O)c2ccc(OC(F)(F)F)cc2)c(O)c1	i	i	i	i	i	·	·
Cc1cc(C)nc(/N=C(\N)N(Cc2ccccc2)Cc2ccccc2)n1	i	i	-8.5*	i	i	92*	95*
O=C(CSCc1c(F)cccc1Cl)Nc1ccccc1C(=O)N1CCOCC1	i	i	i	i	i	·	·
